For data set [1], the system named is HCT-116. The experiment in a line: Antitumor activity against human HCT116 cells xenografted in po dosed nude athymic mouse assessed as tumor growth inhibition after 2 to 16 days. It is filed as functional, organism-based.
The target of data set [2] is T1, Histone deacetylase 8 (Homo sapiens, UniProt Q9BY41).
T1 sequence (Q9BY41 whole entry): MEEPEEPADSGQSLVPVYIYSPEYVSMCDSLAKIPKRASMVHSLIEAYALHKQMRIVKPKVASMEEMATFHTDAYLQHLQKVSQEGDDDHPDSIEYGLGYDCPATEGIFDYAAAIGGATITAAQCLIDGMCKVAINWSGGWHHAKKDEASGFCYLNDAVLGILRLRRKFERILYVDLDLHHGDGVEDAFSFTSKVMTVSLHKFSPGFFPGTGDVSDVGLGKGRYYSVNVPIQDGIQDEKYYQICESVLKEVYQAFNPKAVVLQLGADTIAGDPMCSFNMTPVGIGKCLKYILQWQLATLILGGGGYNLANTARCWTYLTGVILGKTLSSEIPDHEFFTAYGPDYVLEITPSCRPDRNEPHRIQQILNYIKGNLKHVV
The data set can be described thus: Inhibition of HDAC8 (unknown origin) by fluorescence assay. In outline: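 Run by a contract testing lab. Compounds were dissolved in DMSO and tested in 10-dose IC50 mode, using 3-fold serial dilution starting at 10 μM. IC50 was taken from the dose series.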

Data set [3] relates to KB. The data set can be described thus: Cytotoxicity against human KB cells by MTT assay. It is filed as functional, cell-based.
Data set [4] can be described thus: Cmax in ICR mouse at 10 mg/kg, po by LC-MS/MS analysis. The format is ADME, organism-based. Set-up: dose 10 mg/kg, route oral. As to conditions: in vivo.
Data set [5] deals with HCT-116. The data set can be described thus: Induction of apoptosis in human HCT116 cells assessed as increase in p53 protein level at 0.1 to 3 uM after 24 hrs by immunoblotting analysis. The format is functional, cell-based.
The nature of data set [6]: Half life in ICR mouse at 2 mg/kg, iv by LC-MS/MS analysis. It is filed as ADME, organism-based. On the set-up: dose 2 mg/kg, route intravenous. As to conditions: in vivo.
In data set [7] the test system is HCT-116. The experiment in a line: Induction of apoptosis in p53 knock down human HCT116 cells assessed as PARP cleavage at 1 uM after 24 hrs by immunoblotting analysis. The format is functional, cell-based.
The subject of data set [8] is HCT-116. The data set can be described thus: Induction of apoptosis in human HCT116 cells assessed as caspase-3 activation after 24 hrs by Western blotting analysis. The format is functional, cell-based. In outline:
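HCT116 cells treated with indicated concentrations for 24 h; lysates probed by Western blot for caspase 3 and PARP cleavage.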
Background: In western blotting, separated proteins are transferred to a membrane and probed.

For data set [9], the system named is PC-3. The data set can be described thus: Cytotoxicity against human PC3 cells by MTT assay. The format is functional, cell-based. Background: Tetrazolium dyes change colour on reduction, which living cells bring about.
Data set [10] has as its system HCT-116. The data set can be described thus: Induction of apoptosis in human HCT116 cells assessed as accumulation at sub-G1 phase at 1 uM by propidium iodide staining-based flow cytometric analysis. The format is functional, cell-based. As to conditions: TDE = time-dependent effect. Put shortly: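 HCT116 cells exposed to 1 μM compound for varying time intervals; sub-G1 population quantified by flow cytometry.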
In general terms: In flow cytometry, cells or beads pass a laser one at a time.

The nature of data set [11]: Tmax in ICR mouse at 10 mg/kg, po by LC-MS/MS analysis. As to conditions: in vivo. Set-up: dose 10 mg/kg, route oral. It is filed as ADME, organism-based.

The text below walks through data of ChEMBL document CHEMBL3259569 (J Med Chem, 2014).

Active and inactive are the calls of the source.

On to `O=C(/C=C/c1cccc(S(=O)(=O)n2ccc3cccnc32)c1)NO`, for which the TGI entry in data set [1] is “Dose-dependent effect”. The IC50 (commonly the point on the concentration scale where inhibition reaches its midpoint) in data set [2] came to 1.39 µM; in [3] it was 0.76 µM; in data set [9] it was 1.63 µM. The highest level in data set [4] (Cmax) was 0.409 µg/mL. In addition, the result in data set [5] was Active. The half-life (as a rule, the time needed for the level to fall by half in the phase considered) in data set [6] was 2.5 h. The result in [7] was inactive. Further, the Activity entry in data set [8] was “Dose-dependent effect”; in [10] it was “tde”. Further, in data set [11], the time of peak concentration (Tmax) – broadly, the time at which the peak concentration occurs – was determined as 0.3 h.
